Laboratory results published in ChEMBL document CHEMBL1155323, “Synthesis, characterization and antibacterial activity of 2-[1-(5-chloro-2-methoxy-phenyl)-5-methyl-1H-pyrazol-4-yl]-5-(substituted-phenyl)-[1,3,4]oxadiazoles” (Eur J Med Chem, 2009).
Values after ≈ are worked out from the molar mass of the structure shown.

Key:
Bacillus subtilis [1] = assay: Antibacterial activity against Bacillus subtilis ATCC 6633 after 24 hrs by microtitration method; type: functional; settings: ATCC 6633, 24 h
How it was run: (§1)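 Strains grown in Luria broth (1% tryptone, 0.5% yeast extract, 0.5% NaCl), pH 7.2, at 37 °C for 24 h. Mid-log cells read at 540 nm and diluted to OD 0.004 (5×10^5 CFU/mL), then dispensed into microplate wells. Graded concentrations (0.2–500 µg/mL) in 20% water in DMSO added; incubated 37 °C, 24 h.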

Escherichia coli [2] = assay: Antibacterial activity against Escherichia coli ATCC 8739 at 100 ug/ml after 24 hrs by agar cup plate method; type: functional; settings: ATCC 8739, 24 h, read-out: IZ
How it was run: (§2)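 Agar well (bore) diffusion on inoculated nutrient agar with recultured organisms. Test samples prepared in 20% water in DMSO at 100 µg/mL and placed in bores. Plates incubated at 37 °C for 24 h, then the inhibition zone around each bore measured. Controls: inoculum only, and DMSO only.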

Klebsiella pneumoniae [3] = assay: Antibacterial activity against Klebsiella pneumoniae ATCC 11298 after 24 hrs by microtitration method; type: functional; settings: ATCC 11298, 24 h; how it was run: as §1
Klebsiella pneumoniae [4] = assay: Antibacterial activity against Klebsiella pneumoniae ATCC 11298 at 100 ug/ml after 24 hrs by agar cup plate method; type: functional; settings: ATCC 11298, 24 h, read-out: IZ; how it was run: as §2
Bacillus subtilis [5] = assay: Antibacterial activity against Bacillus subtilis ATCC 6633 at 100 ug/ml after 24 hrs by agar cup plate method; type: functional; settings: ATCC 6633, 24 h, read-out: IZ; how it was run: as §2
Staphylococcus aureus [6] = assay: Antibacterial activity against Staphylococcus aureus ATCC 6538P at 100 ug/ml after 24 hrs by agar cup plate method; type: functional; settings: read-out: IZ; how it was run: as §2
Staphylococcus aureus [7] = assay: Antibacterial activity against Staphylococcus aureus ATCC 6538P after 24 hrs by microtitration method; type: functional; how it was run: as §1
Escherichia coli [8] = assay: Antibacterial activity against Escherichia coli ATCC 8739 after 24 hrs by microtitration method; type: functional; settings: ATCC 8739, 24 h; how it was run: as §1
[9] = Octanol-water partition coefficient, log P by shake flask method; type: physicochemical

Compound COc1ccc(Cl)cc1-n1ncc(-c2nnc(-c3ccc(Cl)cc3)o2)c1C has an MIC (Bacillus subtilis [1]) of 39.6 µg/mL (≈ 98.7 µM), a zone of inhibition at 100 µg/mL (Escherichia coli [2]) of 14 mm and an MIC (Klebsiella pneumoniae [3]) of 41 µg/mL (≈ 102 µM). It also gave a zone of inhibition at 100 µg/mL (Klebsiella pneumoniae [4]) of 13 mm, a zone of inhibition at 100 µg/mL (Bacillus subtilis [5]) of 15 mm and a zone of inhibition at 100 µg/mL (Staphylococcus aureus [6]) of 18 mm. The MIC (Staphylococcus aureus [7]) was 30.6 µg/mL (≈ 76.3 µM), the MIC (Escherichia coli [8]) was 40 µg/mL (≈ 99.7 µM) and the logP [9] was 4.51.

Work on COc1ccc(Cl)cc1-n1ncc(-c2nnc(-c3ccc(F)cc3)o2)c1C yielded an MIC (Bacillus subtilis [1]) of 22.4 µg/mL (≈ 58.2 µM), a zone of inhibition at 100 µg/mL (Escherichia coli [2]) of 21 mm and an MIC (Klebsiella pneumoniae [3]) of 30 µg/mL (≈ 78 µM). For the same compound, the zone of inhibition at 100 µg/mL (Klebsiella pneumoniae [4]) was 19 mm, the zone of inhibition at 100 µg/mL (Bacillus subtilis [5]) was 25 mm and the zone of inhibition at 100 µg/mL (Staphylococcus aureus [6]) was 20 mm. For the same compound, the MIC (Staphylococcus aureus [7]) was 29.8 µg/mL (≈ 77.4 µM), the MIC (Escherichia coli [8]) was 29.6 µg/mL (≈ 76.9 µM) and the logP [9] was 4.26.

For COc1ccc(Cl)cc1-n1ncc(-c2nnc(-c3ccc(Cl)c(Cl)c3)o2)c1C, the MIC (Bacillus subtilis [1]) was 30 µg/mL (≈ 68.9 µM), the zone of inhibition at 100 µg/mL (Escherichia coli [2]) was 27 mm and the MIC (Klebsiella pneumoniae [3]) was 39.6 µg/mL (≈ 90.9 µM). For the same compound, the zone of inhibition at 100 µg/mL (Klebsiella pneumoniae [4]) was 15 mm, the zone of inhibition at 100 µg/mL (Bacillus subtilis [5]) was 19 mm and the zone of inhibition at 100 µg/mL (Staphylococcus aureus [6]) was 20 mm. It also gave an MIC (Staphylococcus aureus [7]) of 29.8 µg/mL (≈ 68.4 µM), an MIC (Escherichia coli [8]) of 21.5 µg/mL (≈ 49.3 µM) and a logP [9] of 5.57.

For COc1ccc(Cl)cc1-n1ncc(-c2nnc(-c3ccc(C)c([N+](=O)[O-])c3)o2)c1C, the MIC (Bacillus subtilis [1]) was 39.6 µg/mL (≈ 93 µM), the zone of inhibition at 100 µg/mL (Escherichia coli [2]) was 17 mm and the MIC (Klebsiella pneumoniae [3]) was 42 µg/mL (≈ 98.6 µM). The zone of inhibition at 100 µg/mL (Klebsiella pneumoniae [4]) was 12 mm, the zone of inhibition at 100 µg/mL (Bacillus subtilis [5]) was 15 mm and the zone of inhibition at 100 µg/mL (Staphylococcus aureus [6]) was 14 mm. For the same compound, the MIC (Staphylococcus aureus [7]) was 40.6 µg/mL (≈ 95.3 µM), the MIC (Escherichia coli [8]) was 30.8 µg/mL (≈ 72.3 µM) and the logP [9] was 6.42.

For COc1ccc(Cl)cc1-n1ncc(-c2nnc(-c3ccc(Br)c(C)c3)o2)c1C, the MIC (Bacillus subtilis [1]) was 39.8 µg/mL (≈ 86.6 µM), the zone of inhibition at 100 µg/mL (Escherichia coli [2]) was 17 mm and the MIC (Klebsiella pneumoniae [3]) was 40 µg/mL (≈ 87 µM). The zone of inhibition at 100 µg/mL (Klebsiella pneumoniae [4]) was 14 mm, the zone of inhibition at 100 µg/mL (Bacillus subtilis [5]) was 15 mm and the zone of inhibition at 100 µg/mL (Staphylococcus aureus [6]) was 15 mm. It also gave an MIC (Staphylococcus aureus [7]) of 39.8 µg/mL (≈ 86.6 µM), an MIC (Escherichia coli [8]) of 30.8 µg/mL (≈ 67 µM) and a logP [9] of 5.2.

Compound COc1ccc(Cl)cc1-n1ncc(-c2nnc(-c3cc(Cl)cc(Cl)c3)o2)c1C has an MIC (Bacillus subtilis [1]) of 31.8 µg/mL (≈ 73 µM), a zone of inhibition at 100 µg/mL (Escherichia coli [2]) of 25 mm and an MIC (Klebsiella pneumoniae [3]) of 29.6 µg/mL (≈ 67.9 µM). The zone of inhibition at 100 µg/mL (Klebsiella pneumoniae [4]) was 21 mm, the zone of inhibition at 100 µg/mL (Bacillus subtilis [5]) was 15 mm and the zone of inhibition at 100 µg/mL (Staphylococcus aureus [6]) was 13 mm. For the same compound, the MIC (Staphylococcus aureus [7]) was 41 µg/mL (≈ 94.1 µM), the MIC (Escherichia coli [8]) was 22.4 µg/mL (≈ 51.4 µM) and the logP [9] was 5.61.

COc1ccc(Cl)cc1-n1ncc(-c2nnc(-c3ccc(Br)cc3)o2)c1C showed an MIC (Bacillus subtilis [1]) of 40.6 µg/mL (≈ 91.1 µM), a zone of inhibition at 100 µg/mL (Escherichia coli [2]) of 15 mm and an MIC (Klebsiella pneumoniae [3]) of 41.6 µg/mL (≈ 93.3 µM). The zone of inhibition at 100 µg/mL (Klebsiella pneumoniae [4]) was 13 mm, the zone of inhibition at 100 µg/mL (Bacillus subtilis [5]) was 14 mm and the zone of inhibition at 100 µg/mL (Staphylococcus aureus [6]) was 19 mm. It also gave an MIC (Staphylococcus aureus [7]) of 30 µg/mL (≈ 67.3 µM), an MIC (Escherichia coli [8]) of 39.8 µg/mL (≈ 89.3 µM) and a logP [9] of 4.88.

Work on COc1ccc(Cl)cc1-n1ncc(-c2nnc(-c3ccccc3)o2)c1C yielded an MIC (Bacillus subtilis [1]) of 29.8 µg/mL (≈ 81.2 µM), a zone of inhibition at 100 µg/mL (Escherichia coli [2]) of 14 mm and an MIC (Klebsiella pneumoniae [3]) of 40.6 µg/mL (≈ 111 µM). It also gave a zone of inhibition at 100 µg/mL (Klebsiella pneumoniae [4]) of 14 mm, a zone of inhibition at 100 µg/mL (Bacillus subtilis [5]) of 20 mm and a zone of inhibition at 100 µg/mL (Staphylococcus aureus [6]) of 15 mm. It also gave an MIC (Staphylococcus aureus [7]) of 39.8 µg/mL (≈ 109 µM), an MIC (Escherichia coli [8]) of 40.6 µg/mL (≈ 111 µM) and a logP [9] of 4.32.

COc1ccc(Cl)cc1-n1ncc(-c2nnc(-c3cccc(F)c3)o2)c1C gave an MIC (Bacillus subtilis [1]) of 30 µg/mL (≈ 78 µM), a zone of inhibition at 100 µg/mL (Escherichia coli [2]) of 18 mm and an MIC (Klebsiella pneumoniae [3]) of 29.8 µg/mL (≈ 77.4 µM). It also gave a zone of inhibition at 100 µg/mL (Klebsiella pneumoniae [4]) of 20 mm, a zone of inhibition at 100 µg/mL (Bacillus subtilis [5]) of 19 mm and a zone of inhibition at 100 µg/mL (Staphylococcus aureus [6]) of 27 mm. It also gave an MIC (Staphylococcus aureus [7]) of 21.5 µg/mL (≈ 55.9 µM), an MIC (Escherichia coli [8]) of 30.6 µg/mL (≈ 79.5 µM) and a logP [9] of 4.28.

Work on COc1ccc(Cl)cc1-n1ncc(-c2nnc(-c3ccc(C)c(Br)c3)o2)c1C yielded an MIC (Bacillus subtilis [1]) of 39.6 µg/mL (≈ 86.1 µM), a zone of inhibition at 100 µg/mL (Escherichia coli [2]) of 14 mm and an MIC (Klebsiella pneumoniae [3]) of 39 µg/mL (≈ 84.8 µM). It also gave a zone of inhibition at 100 µg/mL (Klebsiella pneumoniae [4]) of 15 mm, a zone of inhibition at 100 µg/mL (Bacillus subtilis [5]) of 15 mm and a zone of inhibition at 100 µg/mL (Staphylococcus aureus [6]) of 20 mm. It also gave an MIC (Staphylococcus aureus [7]) of 29.8 µg/mL (≈ 64.8 µM), an MIC (Escherichia coli [8]) of 40.6 µg/mL (≈ 88.3 µM) and a logP [9] of 5.19.

In the case of CC1(C)S[C@@H]2[C@H](NC(=O)[C@H](N)c3ccccc3)C(=O)N2[C@H]1C(=O)O [AMPICILLIN], the MIC (Bacillus subtilis [1]) is reported as 3.28 µg/mL (≈ 9.39 µM), the zone of inhibition at 100 µg/mL (Escherichia coli [2]) is reported as 30 mm and the MIC (Klebsiella pneumoniae [3]) is reported as 4 µg/mL (≈ 11.4 µM). It also gave a zone of inhibition at 100 µg/mL (Klebsiella pneumoniae [4]) of 30 mm, a zone of inhibition at 100 µg/mL (Bacillus subtilis [5]) of 32 mm and a zone of inhibition at 100 µg/mL (Staphylococcus aureus [6]) of 31 mm. For the same compound, the MIC (Staphylococcus aureus [7]) was 3.36 µg/mL (≈ 9.62 µM) and the MIC (Escherichia coli [8]) was 3.88 µg/mL (≈ 11.1 µM).
